Assay results published in ChEMBL document CHEMBL1773037, “Evaluation of superior BACE1 cleavage sequences containing unnatural amino acids” (Bioorg Med Chem, 2011).

Substrate: CC[C@H](C)[C@H](N)C(=O)N[C@@H](CCCCN)C(=O)N[C@H](C(=O)N[C@@H](CCC(=O)O)C(=O)N[C@@H](CCC(=O)O)C(=O)N[C@H](C(=O)N[C@@H](CO)C(=O)N[C@@H](CCC(=O)O)C(=O)N[C@H](C(=O)N[C@@H](CC(N)=O)C(=O)N[C@@H](CC(C)C)C(=O)N[C@@H](CC(=O)O)C(=O)N[C@@H](C)C(=O)N[C@@H](CCC(=O)O)C(=O)N[C@@H](Cc1ccccc1)C(=O)N[C@@H](CCCNC(=N)N)C(=O)N[C@@H](Cc1cnc[nH]1)C(=O)N[C@@H](CC(=O)O)C(=O)N[C@@H](CO)C(=O)NCC(N)=O)C(C)C)[C@@H](C)CC)[C@@H](C)O
Assay: Activity of recombinant BACE assessed as substrate cleavage at 105 uM after 15 mins by HPLC analysis
How it was run: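 Kinetic run: rBACE1 (33 nM) added to eicosapeptide amide at final concentrations 0–105, 37 °C, 15 min. Aliquots analysed by HPLC, and initial rates taken from the decrease in substrate peak area. Km obtained from a plot of [S]/v versus [S]. Measurements done three times and averaged.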

B1: Beta-secretase 1 (Homo sapiens), P56817 (protein)
chain: MAQALPWLLLWMGAGVLPAHGTQHGIRLPLRSGLGGAPLGLRLPRETDEEPEEPGRRGSFVEMVDNLRGKSGQGYYVEMTVGSPPQTLNILVDTGSSNFAVGAAPHPFLHRYYQRQLSSTYRDLRKGVYVPYTQGKWEGELGTDLVSIPHGPNVTVRANIAAITESDKFFINGSNWEGILGLAYAEIARPDDSLEPFFDSLVKQTHVPNLFSLQLCGAGFPLNQSEVLASVGGSMIIGGIDHSLYTGSLWYTPIRREWYYEVIIVRVEINGQDLKMDCKEYNYDKSIVDSGTTNLRLPKKVFEAAVKSIKAASSTEKFPDGFWLGEQLVCWQAGTTPWNIFPVISLYLMGEVTNQSFRITILPQQYLRPVEDVATSQDDCYKFAISQSSTGTVMGAVIMEGFYVVFDRARKRIGFAVSACHVHDEFRTAAVEGPFVTLDMEDCGYNIPQTDESTLMTIAYVMAAICALFMLPLCLMVCQWRCLRCLRQQHDDFADDISLLK
  Km: 5.5 µM
  kcat: 1720 s⁻¹
